This note sets out measurements from ChEMBL document CHEMBL2380285, “Quinolin-4(1H)-imines are potent antiplasmodial drugs targeting the liver stage of malaria” (J Med Chem, 2013).

Data set [1] in a line: Half life in rat liver microsomes at 1 uM after 24 hrs by LC-MS/MS analysis. In general terms: Microsomes from liver hold many membrane-bound enzymes, among them those of drug oxidation.
Data set [2] is described as follows: Selectivity index, ratio of CC50 for human HepG2 cells to IC50 for liver stage Plasmodium berghei. It counts as functional.
Data set [3] is described as follows: Cytotoxicity against human HepG2 cells after 48 hrs by Alamar Blue assay. The format is cell-based. In general terms: Resazurin is reduced to fluorescent resorufin, in cell work by metabolically active cells.
The nature of data set [4]: Binding affinity to hematin (unknown origin) by UV-visible titration analysis.
Data set [5] relates to Plasmodium falciparum. Kind of data set: Antiplasmodial activity against ring stage Plasmodium falciparum W2 infected in human RBC after 48 hrs by FACS analysis. It counts as functional, organism-based. To be noted: W2, 48 h.
In data set [6] the test system is Plasmodium berghei. The data set can be described thus: Antiplasmodial activity against liver stage Plasmodium berghei infected in human HuH7 cells co-expressing GFP-Luccon treated for 1 hr prior to infection followed by 24 hrs after compound washout measured after 48 hrs post-infection by Alamar Blue assay. The format is functional, organism-based. The settings on record: Huh-7. The essentials:
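Huh-7 hepatoma cells infected with P. berghei were exposed to a rising series of inhibitor concentrations, with 10 μM the highest tested. IC50 was read from sigmoidal concentration–response curves.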

Data set [7] in a line: Inhibition of heme crystallization to hemozoin. The format is functional.
Data set [8] concerns Plasmodium berghei. Kind of data set: Ratio of primaquine IC50 to compound IC50 for liver stage Plasmodium berghei infected in human HuH7 cells. It counts as functional, Huh-7.
The test system of data set [9] is Plasmodium falciparum. Kind of data set: Inhibition of Plasmodium falciparum Enoyl-ACP reductase using Crotonoyl-CoA as substrate up to 50 uM after 20 mins by fluorescence assay.
Data set [10] deals with Plasmodium falciparum. The data set can be described thus: Inhibition of Plasmodium falciparum thioredoxin reductase using DTNB as substrate up to 50 uM after 1 hr by colorimetric assay.
Data set [11] concerns the target T1, Dihydroorotate dehydrogenase (fumarate) (Saccharomyces cerevisiae S288c) (UniProt P28272).
T1 sequence (whole entry): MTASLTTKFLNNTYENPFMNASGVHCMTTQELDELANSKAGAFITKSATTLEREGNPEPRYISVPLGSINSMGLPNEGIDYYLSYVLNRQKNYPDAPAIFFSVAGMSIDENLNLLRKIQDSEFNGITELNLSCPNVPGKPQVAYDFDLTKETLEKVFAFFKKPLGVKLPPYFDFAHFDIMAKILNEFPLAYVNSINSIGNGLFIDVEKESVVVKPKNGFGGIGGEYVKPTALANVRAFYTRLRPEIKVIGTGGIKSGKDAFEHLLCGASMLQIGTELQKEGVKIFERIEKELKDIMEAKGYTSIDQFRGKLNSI
Kind of data set: Inhibition of Saccharomyces cerevisiae DHODH expressed in Plasmodium falciparum Dd2 by [3H]-hypoxanthine incorporation assay.

For data set [12], the target named is T1, Dihydroorotate dehydrogenase (fumarate) (Saccharomyces cerevisiae S288c). The data set can be described thus: Inhibition of Saccharomyces cerevisiae DHODH expressed in Plasmodium falciparum Dd2 by [3H]-hypoxanthine incorporation assay in presence of proguanil.
Data set [13] in a line: Inhibition of Cytochrome b-c1 complex in Plasmodium falciparum 3D7A mitochondria assessed as antimycin-sensitive decylubiquinol-cytochrome c oxidoreductase level.

By half-life is commonly meant how long it takes for the measured level to halve. In general, CC50 refers to the concentration that lowers cell viability or growth by half. Read a low CC50 as greater toxicity to the cells. Broadly, the IC50 is the concentration needed to halve the response being measured.

Molecules are shown by their SMILES. Calls of active or inactive are those of the source. The calls are words filed in the database; no cut-off is given here.

`CCn1cc/c(=N\c2ccc(Oc3cccc(OC(F)(F)F)c3)cc2)c2ccc(C(F)(F)F)cc21` gave a half-life at 24 h, 1 µM in data set [1] (microsomes) of 8.5 h. For the same compound, in data set [2], the “Ratio CC50/IC50” value is 24. The compound also returned a CC50 at 48 h in [3] of 12900 nM. For the same compound, in data set [4], the logKA turned out to be 3.9. Also, the IC50 in data set [5] was found to be 1560 nM; in [6], 537 nM.
Take `CCn1cc/c(=N\c2ccc(Oc3ccc(Cl)cc3)cc2)c2ccc(Cl)cc21`: the half-life at 24 h, 1 µM in data set [1] (microsomes) is 3.9 h. Besides, in data set [2], the “Ratio CC50/IC50” value turned out to be 30.9. This compound displayed a CC50 at 48 h in data set [3] of 2690 nM. In addition, the IC50 in data set [7] was 16200 nM; in [5], 1090 nM; in [6] it was 87 nM. This compound had a logKA in data set [4] of 5.1. Moreover, the “Ratio IC50” value in data set [8] is reported as 94.
As for `Cn1cc/c(=N\c2ccc(Oc3ccc(C(F)(F)F)cc3)cc2)c2ccc(Cl)cc21`, the half-life at 24 h, 1 µM in data set [1] (liver microsomes) is 4.1 h. Also, the “Ratio CC50/IC50” value in data set [2] was 13.4. In [3], this compound returned a CC50 at 48 h of 3080 nM. For the same compound, the logKA in data set [4] was found to be 4.9. Also, the IC50 in data set [5] amounted to 1080 nM; in data set [6] it was 229 nM.
Compound `Cc1nc(C)c(Cl)c(O)c1Cl` [CLOPIDOL] showed a logKA in [4] of 4.7. In addition, it took 1460 nM to reach half-maximal inhibition in [6] (IC50).
`CCOC(=O)c1cn(CC)c2ccc(F)cc2/c1=N/c1ccc(-c2ccccc2)cc1`: the IC50 in data set [5] was 5320 nM; in [6] it was over 10000 nM.
Take `CCn1cc/c(=N\c2cccc(CCc3ccc(OC(F)(F)F)cc3)c2)c2ccc(Cl)cc21`: in data set [2], the “Ratio CC50/IC50” value is 17.4. Besides, in data set [3], the CC50 at 48 h turned out to be 3940 nM. In data set [4], this compound came in with a logKA of 5.2. Further, the IC50 in data set [5] was determined as 3110 nM; in data set [6], 227 nM.
In the case of `CCn1cc/c(=N\c2ccc(Oc3ccc(OC(F)(F)F)cc3)cc2)c2ccc(Cl)cc21`, the “Ratio CC50/IC50” value in data set [2] was determined as 24.3. Moreover, in data set [3], the CC50 at 48 h is 3530 nM. The IC50 in [7] worked out at 13500 nM; in data set [5] it was 960 nM; in data set [6], 145 nM. This compound also registered a logKA in data set [4] of 4.9.
In [1] (liver microsomes), `CCn1cc/c(=N\c2ccc(-c3ccccc3)cc2)c2ccc(C(F)(F)F)cc21` showed a half-life at 24 h, 1 µM of 4.2 h. The inhibition entry in data set [9], in [10], in [11] and in data set [12] was “inactive” in each case. The IC50 in data set [13] was 28000 nM; in data set [7], 17000 nM; in data set [5] it was 590 nM; in data set [6], 575 nM. Besides, the “Ratio CC50/IC50” value in [2] is 12.2. Moreover, in data set [3], the CC50 at 48 h worked out at 7040 nM. In data set [4], this compound yielded a logKA of 5.7.
For `CCn1cc/c(=N\c2ccc(Oc3ccc(C(F)(F)F)cc3)cc2)c2ccc(Cl)cc21`, the CC50 at 48 h in data set [3] was found to be 3200 nM. Also, the IC50 in [5] was determined as 1260 nM; in [6], 234 nM.
Turning to `CCn1cc/c(=N\c2ccc(Oc3ccccc3)cc2)c2ccc(Cl)cc21`, the “Ratio CC50/IC50” value in data set [2] is on record as 24.9. Moreover, it took 5330 nM to reach half-maximal cytotoxicity in data set [3] (CC50 at 48 h). Further, in data set [4], the logKA came to 5.4. Besides, the IC50 worked out at 890 nM in data set [5] and 214 nM in data set [6].
As for `CCn1cc/c(=N\c2cccc(CCc3ccc(Cl)cc3)c2)c(Cl)c1`, in data set [6], the IC50 came out at 407 nM.
`CCN(CC)CCCC(C)Nc1ccnc2cc(Cl)ccc12` (stereo unspecified) [CHLOROQUINE] yielded an IC50 in data set [7] of 6600 nM.
Take `CCn1cc/c(=N\c2cccc(CCc3ccc(OC(F)(F)F)cc3)c2)c2ccc(C(F)(F)F)cc21`: in data set [2], the “Ratio CC50/IC50” value was 25.9. This compound also had a CC50 at 48 h in data set [3] of 6090 nM. In addition, the logKA in [4] came to 4.9. For the same compound, the IC50 is 1670 nM in data set [5] and 235 nM in data set [6].
For `CCn1cc/c(=N\c2ccc(Cc3ccccc3)cc2)c2ccc(Cl)cc21`, in that order: 4.91, 2890 nM, 5, 1690 nM and 589 nM.
In turn, `CCn1cc/c(=N\c2ccc(-c3ccccc3)cc2)c2ccc(Cl)cc21` showed a half-life at 24 h, 1 µM in data set [1] (liver microsomes) of 4 h. For the same compound, the “Ratio CC50/IC50” value in data set [2] amounted to 23.6. Further, it took 4610 nM to reach half-maximal cytotoxicity in [3] (CC50 at 48 h). Further, the IC50 was 18900 nM in data set [7], 540 nM in [5] and 200 nM in data set [6]. The compound also showed a logKA in data set [4] of 5.6.
In turn, `O=C(CC1NCCCC1O)Cn1cnc2cc(Br)c(Cl)cc2c1=O` (stereo unspecified) [HALOFUGINONE] yielded an IC50 in [6] of 17 nM.
Turning to `CCOC(=O)c1cn(C)c2ccc(F)cc2/c1=N/c1ccc(-c2ccccc2)cc1`, the figures for the IC50 in [5] and in [6] were 5880 nM and over 10000 nM, respectively.
`O=C1C(O)=C([C@H]2CC[C@H](c3ccc(Cl)cc3)CC2)C(=O)c2ccccc21` [ATOVAQUONE]: the IC50 is 0.3 nM in data set [13] and 0.376 nM in [6].
As for `CCn1cc/c(=N\c2ccc(Oc3cccc(OC(F)(F)F)c3)cc2)c2ccc(Cl)cc21`, the inhibition entry in [9], in data set [10], in data set [11] and in data set [12] was “inactive” throughout. The IC50 was found to be 1200 nM in data set [13], 15400 nM in data set [7], 1180 nM in [5] and 81 nM in data set [6]. The “Ratio CC50/IC50” value in data set [2] turned out to be 63.7. In [3], this compound registered a CC50 at 48 h of 5160 nM. This compound also yielded a logKA in data set [4] of 5.1. In data set [8], the “Ratio IC50” value came out at 94.
